Key:
[1] = molecular target: T1, Adrenergic receptor alpha-1 (Rattus norvegicus, UniProt P15823+P23944+P43140); test: Displacement of [3H]-Prazosin from alpha1 adrenergic receptor in rat brain cerebral cortex membranes by liquid scintillation counting analysis; assay type: cell membranes, Membrane
T1 sequence (P15823 whole entry): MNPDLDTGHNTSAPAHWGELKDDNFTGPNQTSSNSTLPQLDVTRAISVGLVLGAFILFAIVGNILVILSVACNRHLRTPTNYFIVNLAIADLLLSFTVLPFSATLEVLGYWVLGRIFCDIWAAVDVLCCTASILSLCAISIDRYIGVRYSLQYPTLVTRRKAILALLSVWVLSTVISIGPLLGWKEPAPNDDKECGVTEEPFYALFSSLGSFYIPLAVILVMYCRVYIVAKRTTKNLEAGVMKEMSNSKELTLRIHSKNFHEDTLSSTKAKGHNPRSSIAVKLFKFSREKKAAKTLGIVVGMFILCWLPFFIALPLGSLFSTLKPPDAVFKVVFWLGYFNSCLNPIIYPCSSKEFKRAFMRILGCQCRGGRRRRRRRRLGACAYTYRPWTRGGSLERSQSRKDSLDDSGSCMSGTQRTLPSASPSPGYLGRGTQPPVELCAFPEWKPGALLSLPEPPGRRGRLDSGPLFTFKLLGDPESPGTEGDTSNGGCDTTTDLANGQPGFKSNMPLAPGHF
T1 sequence (P23944 whole entry): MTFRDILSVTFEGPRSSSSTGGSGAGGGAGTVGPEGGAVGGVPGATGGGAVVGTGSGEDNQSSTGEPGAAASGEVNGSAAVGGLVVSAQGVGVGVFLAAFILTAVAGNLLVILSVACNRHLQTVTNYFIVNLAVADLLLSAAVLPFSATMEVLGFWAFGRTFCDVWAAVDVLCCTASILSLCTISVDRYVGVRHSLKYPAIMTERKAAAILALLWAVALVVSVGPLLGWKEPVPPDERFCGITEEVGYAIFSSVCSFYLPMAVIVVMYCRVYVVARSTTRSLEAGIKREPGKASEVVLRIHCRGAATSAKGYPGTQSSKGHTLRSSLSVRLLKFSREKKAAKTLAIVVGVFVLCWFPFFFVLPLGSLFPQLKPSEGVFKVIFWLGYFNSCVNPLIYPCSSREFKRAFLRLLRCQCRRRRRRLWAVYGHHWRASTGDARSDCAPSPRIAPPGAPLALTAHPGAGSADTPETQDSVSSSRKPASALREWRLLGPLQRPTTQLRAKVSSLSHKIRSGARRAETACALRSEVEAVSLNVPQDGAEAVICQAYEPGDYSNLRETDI
T1 sequence (P43140 whole entry): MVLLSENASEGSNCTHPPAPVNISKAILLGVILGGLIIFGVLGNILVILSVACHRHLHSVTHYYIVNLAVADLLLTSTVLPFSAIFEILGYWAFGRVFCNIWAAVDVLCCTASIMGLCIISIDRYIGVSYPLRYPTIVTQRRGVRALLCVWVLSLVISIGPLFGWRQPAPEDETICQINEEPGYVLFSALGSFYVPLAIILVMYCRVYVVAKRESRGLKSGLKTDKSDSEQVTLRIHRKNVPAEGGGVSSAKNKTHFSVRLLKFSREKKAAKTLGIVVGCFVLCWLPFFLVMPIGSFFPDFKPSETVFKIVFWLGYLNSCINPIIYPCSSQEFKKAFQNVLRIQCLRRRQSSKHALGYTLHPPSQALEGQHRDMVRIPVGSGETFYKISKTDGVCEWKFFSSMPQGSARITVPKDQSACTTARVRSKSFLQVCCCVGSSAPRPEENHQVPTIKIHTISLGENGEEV
Procedure, shortened: (§1)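 Rat cerebral cortex homogenized in ice-cold 50 mM Tris–HCl (pH 7.6), spun at 20,000 g for 20 min (0–4 °C), resuspended and spun again. Membranes incubated with 0.2 nM [3H]-prazosin (α1) or 2 nM [3H]-clonidine (α2) and seven to eight compound concentrations (10^-11 to 10^-4 M). Non-specific binding defined with 10 µM phentolamine (prazosin) or 10 µM clonidine (clonidine). Ended by GF/C filtration, counted by liquid scintillation. Run in duplicate; Ki from two independent experiments.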

[2] = molecular target: T2, Adrenergic receptor alpha-2 (Rattus norvegicus, UniProt P22086+P19328+P22909); test: Displacement of [3H]-Clonidine from alpha2 adrenergic receptor in rat brain cerebral cortex membranes by liquid scintillation counting analysis; assay type: cell membranes, Membrane; procedure, shortened: as §1
T2 sequence (P22086 whole entry): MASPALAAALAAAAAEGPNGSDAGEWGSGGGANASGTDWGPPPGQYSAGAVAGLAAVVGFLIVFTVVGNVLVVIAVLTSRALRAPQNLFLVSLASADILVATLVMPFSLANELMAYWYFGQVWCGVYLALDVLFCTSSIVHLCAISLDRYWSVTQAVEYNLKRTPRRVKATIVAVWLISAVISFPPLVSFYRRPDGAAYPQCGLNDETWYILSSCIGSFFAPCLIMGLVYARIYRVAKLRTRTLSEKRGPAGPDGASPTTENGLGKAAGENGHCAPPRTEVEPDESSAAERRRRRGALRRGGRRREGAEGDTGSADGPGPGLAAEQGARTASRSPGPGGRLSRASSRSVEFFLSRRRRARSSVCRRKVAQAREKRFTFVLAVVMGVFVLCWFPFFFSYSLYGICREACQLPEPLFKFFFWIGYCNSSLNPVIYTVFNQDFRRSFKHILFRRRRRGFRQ
T2 sequence (P19328 whole entry): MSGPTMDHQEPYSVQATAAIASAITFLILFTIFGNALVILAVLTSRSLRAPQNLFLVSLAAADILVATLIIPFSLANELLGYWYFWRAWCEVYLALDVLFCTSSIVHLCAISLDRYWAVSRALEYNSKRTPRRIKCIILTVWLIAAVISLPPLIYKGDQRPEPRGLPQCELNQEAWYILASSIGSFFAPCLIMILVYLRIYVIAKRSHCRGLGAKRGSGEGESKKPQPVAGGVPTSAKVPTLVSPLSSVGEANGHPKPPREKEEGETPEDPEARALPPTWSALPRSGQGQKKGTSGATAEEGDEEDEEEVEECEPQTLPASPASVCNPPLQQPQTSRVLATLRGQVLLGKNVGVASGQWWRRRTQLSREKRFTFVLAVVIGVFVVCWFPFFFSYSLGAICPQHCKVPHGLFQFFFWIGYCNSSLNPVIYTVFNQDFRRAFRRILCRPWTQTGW
T2 sequence (P22909 whole entry): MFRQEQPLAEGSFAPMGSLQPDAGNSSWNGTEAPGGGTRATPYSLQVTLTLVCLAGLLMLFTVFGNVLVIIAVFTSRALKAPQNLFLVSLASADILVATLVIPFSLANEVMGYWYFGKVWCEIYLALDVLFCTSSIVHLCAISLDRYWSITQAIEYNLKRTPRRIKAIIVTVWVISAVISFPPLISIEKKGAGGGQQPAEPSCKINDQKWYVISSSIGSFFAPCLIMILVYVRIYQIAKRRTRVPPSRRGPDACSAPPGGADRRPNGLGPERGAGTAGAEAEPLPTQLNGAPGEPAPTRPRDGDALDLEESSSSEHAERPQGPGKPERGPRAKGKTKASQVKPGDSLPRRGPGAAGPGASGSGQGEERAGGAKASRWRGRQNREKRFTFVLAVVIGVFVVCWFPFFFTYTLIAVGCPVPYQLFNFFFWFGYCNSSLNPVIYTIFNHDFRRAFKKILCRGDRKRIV

Rattus norvegicus [3] = species: Rattus norvegicus; test: Selectivity ratio of Ki for alpha2 adrenergic receptor in rat brain cerebral cortex membranes to Ki for alpha1 adrenergic receptor in rat brain cerebral cortex membranes; assay type: cell membranes; procedure, shortened: as §1
Rattus norvegicus [4] = test: Hypotensive activity in normotensive anesthetized Wistar rat assessed as decrease in systolic blood pressure at 2 mg/kg, iv administered as single dose measured 60 mins post dose relative to control; assay type: functional; conditions: 1 h
Procedure, shortened: (§2)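 Male Wistar rats (200–250 g), groups of six, anaesthetized with thiopental 70 mg/kg ip. Left carotid artery cannulated with heparinized saline-filled tubing for pressure recording. Compounds dissolved in water and given once iv. Blood pressure taken at 0 min (control) and over 60 min afterward. Data as mean ± SEM, analysed by one-way ANOVA with Dunnett's test against 0 min.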

Rattus norvegicus [5] = test: Hypotensive activity in normotensive anesthetized Wistar rat assessed as decrease in diastolic blood pressure at 2 mg/kg, iv administered as single dose measured 60 mins post dose relative to control; assay type: functional; conditions: 1 h; procedure, shortened: as §2
[6] = molecular target: T3, Alpha-1B adrenergic receptor (Homo sapiens, UniProt P35368); test: Intrinsic activity at human alpha1B adrenergic receptor expressed in CHOK1 cells co-expressing aequorin assessed as inhibition of agonist induced calcium mobilization preincubated for 15 mins followed by agonist addition measured for 20 secs in presence of coelenterazine H by luminescence assay; assay type: cell-based, CHO-K1
T3 sequence (P35368 whole entry): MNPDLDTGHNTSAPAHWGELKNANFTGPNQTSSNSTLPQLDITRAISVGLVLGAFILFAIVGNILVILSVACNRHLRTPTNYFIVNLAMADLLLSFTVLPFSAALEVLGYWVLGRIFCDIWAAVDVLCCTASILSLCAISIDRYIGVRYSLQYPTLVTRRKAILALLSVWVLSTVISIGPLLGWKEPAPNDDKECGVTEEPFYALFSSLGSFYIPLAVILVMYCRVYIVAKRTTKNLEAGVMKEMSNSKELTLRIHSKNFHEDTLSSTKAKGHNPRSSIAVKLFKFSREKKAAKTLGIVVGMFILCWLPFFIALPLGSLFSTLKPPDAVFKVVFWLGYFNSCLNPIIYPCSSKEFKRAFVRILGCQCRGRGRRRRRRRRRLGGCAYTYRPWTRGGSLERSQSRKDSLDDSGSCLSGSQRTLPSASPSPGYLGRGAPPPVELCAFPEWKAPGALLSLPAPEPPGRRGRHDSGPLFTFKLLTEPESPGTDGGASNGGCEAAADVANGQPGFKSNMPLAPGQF
Procedure, shortened: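 Frozen ready-to-use cells stably expressing α1B receptor and aequorin, resuspended in assay buffer with 5 µM coelenterazine h and rotated overnight at rt in the dark. Diluted to 5000 cells/20 µL. Agonist mode: cells injected onto ligands, light recorded 20 s. Antagonist mode: 15 min with compound at room temperature, then agonist at 3× EC80 final, light recorded 20 s. Mean EC50 from three experiments.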

SMILES | Ki [1] [nM] | Ki [2] [nM] | Ratio Ki (Rattus norvegicus [3]) | EC50 [6] [nM] | inhibition in vivo at 2 mg/kg (Rattus norvegicus [4]) [%] | inhibition in vivo at 2 mg/kg (Rattus norvegicus [5]) [%]
CC(C)Oc1ccccc1OCCN1CC[C@@H](NS(=O)(=O)c2cc(Cl)ccc2F)C1 | 106 | 398 | 4 | – | – | –
CC(C)Oc1ccccc1OCCN1CC[C@H](NS(=O)(=O)c2cc(Cl)ccc2F)C1 | 242 | > 10000 | > 41 | – | – | –
CC(C)Oc1ccccc1OCCN1CCC(CNS(=O)(=O)c2cc(Cl)ccc2F)CC1 | 133 | 870 | 7 | – | – | –
CCOc1ccccc1OCCN[C@H](C)Cc1ccc(OC)c(S(N)(=O)=O)c1 [TAMSULOSIN] | – | – | – | 0.13 | 11 to 17 | 11 to 18
CC(C)Oc1ccccc1OCCN1CCC(NS(=O)(=O)c2cccc3cccnc23)CC1 | 73 | 194 | 3 | – | – | –
CC(C)Oc1ccccc1OCCN1CCC(CNS(=O)(=O)c2cncc3ccccc23)CC1 | 67 | 578 | 9 | – | – | –
CC(C)Oc1ccccc1OCCN1CCC(NS(=O)(=O)c2cccc(Cl)c2F)CC1 | 131 | 188 | 1 | – | – | –

Continued, in another order:

Ki [1] [nM] | Ki [2] [nM] | Ratio Ki (Rattus norvegicus [3]) | EC50 [6] [nM] | SMILES | inhibition in vivo at 2 mg/kg (Rattus norvegicus [4]) [%] | inhibition in vivo at 2 mg/kg (Rattus norvegicus [5]) [%]
348 | > 10000 | > 29 | – | COc1ccccc1OCCN1CC[C@H](NS(=O)(=O)c2cccc(Cl)c2F)C1 | – | –
176 | 378 | 2 | – | CC(C)Oc1ccccc1OCCN1CC[C@@H](NS(=O)(=O)c2cccc(Cl)c2F)C1 | – | –
289 | 2354 | 8 | – | COc1ccccc1OCCN1CC[C@@H](NS(=O)(=O)c2cc(Cl)ccc2F)C1 | – | –
118 | 293 | 3 | – | CC(C)Oc1ccccc1OCCN1CCC(NS(=O)(=O)c2cc(Cl)ccc2F)CC1 | – | –
241 | 1944 | 8 | – | COc1ccccc1OCCN1CC[C@@H](NS(=O)(=O)c2cccc(Cl)c2F)C1 | – | –
77 | 416 | 5 | – | CC(C)Oc1ccccc1OCCN1CCC(CNS(=O)(=O)c2ccc(F)cc2)CC1 | – | –
92 | > 10000 | > 109 | – | CC(C)Oc1ccccc1OCCN1CC[C@H](NS(=O)(=O)c2cccc(Cl)c2F)C1 | – | –
93 | 131 | 1 | – | COc1ccccc1OCCN1CCC(NS(=O)(=O)c2cccc3cccnc23)CC1 | – | –
214 | > 10000 | – | – | COc1ccccc1OCCN1CC[C@H](NS(=O)(=O)c2cc(Cl)ccc2F)C1 | – | –
34 | 129 | 4 | – | COc1ccccc1OCCN1CCC(NS(=O)(=O)c2cc(Cl)ccc2F)CC1 | – | –

Reference: ChEMBL document CHEMBL3861996, “Arylsulfonamide derivatives of (aryloxy)ethyl pyrrolidines and piperidines as α1-adrenergic receptor antagonist with uro-selective activity” (Bioorg Med Chem, 2016)
